Test results taken from ChEMBL document CHEMBL1121421, “2,4-Diamino-5-benzylpyrimidines and analogues as antibacterial agents. 2. C-Alkylation of pyrimidines with Mannich bases and application to the synthesis of trimethoprim and analogues” (J Med Chem, 1980).
Values after ≈ are worked out from the molar mass of the structure shown.

Experiments:
[1] = test system: Shigella dysenteriae; assay: Antibacterial activity against of against Shig dysentariae CN 1523.; type: functional
[2] = test system: Streptococcus pyogenes; assay: Antibacterial activity against Streptococcus pyogenes CN10; type: functional
[3] = test system: Klebsiella pneumoniae; assay: Antibacterial activity against Klebsiella pneumoniae CN 3632.; type: functional
[4] = test system: Salmonella; assay: Antibacterial activity against typhi CN512.; type: functional, salmonella typhosa
[5] = test system: Escherichia coli; assay: Antibacterial activity against Escherichia coli CN314.; type: functional
[6] = biological target: T1, Dihydrofolate reductase (Rattus norvegicus) (UniProt Q920D2); assay: (§1) Inhibitory activity against Dihydrofolate reductase enzyme purified from rat liver.; set-up: scale not given: the % may be the effect or the level left
T1 sequence (whole entry): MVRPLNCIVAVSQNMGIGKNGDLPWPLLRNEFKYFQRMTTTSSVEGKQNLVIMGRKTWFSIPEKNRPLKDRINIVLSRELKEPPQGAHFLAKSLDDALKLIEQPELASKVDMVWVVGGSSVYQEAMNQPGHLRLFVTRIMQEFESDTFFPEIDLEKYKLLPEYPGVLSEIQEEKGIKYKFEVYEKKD
Summary of the method: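 Partially purified rat liver dihydrofolate reductase in phosphate buffer. Compound was preincubated with enzyme and buffer for 5 min at 37 °C. NADPH was then added, followed by FH₂ to start the reaction. IC₅₀ (50% drop in reaction rate) was taken from titrations over three to six compound concentrations. Otherwise the value is the percent inhibition at the highest concentration tested.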

[7] = test system: Proteus vulgaris; assay: Antibacterial activity against Proteus vulgaris CN 329.; type: functional
[8] = test system: Staphylococcus aureus; assay: Antibacterial activity against Staphylococcus aureus CN491.; type: functional
[9] = test system: Serratia marcescens; assay: Antibacterial activity against of against Serr. marcescens CN 398.; type: functional
[10] = biological target: T2, Dihydrofolate reductase (Rattus norvegicus, UniProt Q920D2); assay: as §1; settings: read-out: I50
T2 sequence (Q920D2 whole entry): T1 sequence (whole entry)

[11] = biological target: Bifunctional dihydrofolate reductase-thymidylate synthase (Plasmodium berghei str. ANKA, UniProt Q27713); assay: Inhibitory activity against Dihydrofolate reductase enzyme purified from Plasmodium berghei.; settings: read-out: I50
Sequence of Bifunctional dihydrofolate reductase-thymidylate synthase (Q27713 whole entry): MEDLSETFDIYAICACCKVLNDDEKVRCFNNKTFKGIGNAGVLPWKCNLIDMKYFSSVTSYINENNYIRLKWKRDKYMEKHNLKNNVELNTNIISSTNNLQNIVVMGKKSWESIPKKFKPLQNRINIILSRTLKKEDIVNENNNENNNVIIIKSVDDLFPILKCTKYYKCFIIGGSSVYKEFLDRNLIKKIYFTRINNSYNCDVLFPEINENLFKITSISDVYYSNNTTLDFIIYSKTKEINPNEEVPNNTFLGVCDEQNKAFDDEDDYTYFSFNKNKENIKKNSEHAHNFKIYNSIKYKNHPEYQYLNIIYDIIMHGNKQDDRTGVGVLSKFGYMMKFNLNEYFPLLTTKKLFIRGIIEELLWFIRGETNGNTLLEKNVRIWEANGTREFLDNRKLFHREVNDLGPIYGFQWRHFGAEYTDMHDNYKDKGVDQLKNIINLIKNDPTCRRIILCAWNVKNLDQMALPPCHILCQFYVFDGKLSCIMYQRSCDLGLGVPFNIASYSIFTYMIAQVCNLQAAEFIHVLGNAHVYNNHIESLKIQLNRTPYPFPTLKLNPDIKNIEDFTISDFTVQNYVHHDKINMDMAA

COc1cc(Cc2c[n+](C)c(N)nc2N)cc(OC)c1OC.[I-] showed an MIC [1] of 25 µg/mL, an MIC [2] of 50 µg/mL and an MIC [3] of over 100 µg/mL. It also gave an MIC [4] of 25 µg/mL, an MIC [5] of 50 µg/mL and an Activity [6] of 41%. The MIC [7] was over 100 µg/mL and the MIC [8] was 50 µg/mL.
Work on COc1cc(Cc2c(N)nc(N)nc2O)cc(OC)c1O yielded an MIC [1] of over 100 µg/mL, an MIC [2] of over 100 µg/mL and an MIC [9] of over 100 µg/mL. The MIC [3] was over 100 µg/mL, the MIC [4] was over 100 µg/mL and the MIC [5] was over 100 µg/mL. It also gave an MIC [7] of over 100 µg/mL and an MIC [8] of over 100 µg/mL.
With COc1cc(Cc2cnc(N)nc2N)cc(OC)c1OC [TRIMETHOPRIM] the MIC [1] was 0.1 µg/mL (≈ 0.344 µM), the MIC [2] was 0.3 µg/mL (≈ 1.03 µM) and the MIC [9] was 3 µg/mL (≈ 10.3 µM). It also gave an MIC [3] of 0.3 µg/mL (≈ 1.03 µM), an MIC [4] of 0.3 µg/mL (≈ 1.03 µM) and an MIC [5] of 0.3 µg/mL (≈ 1.03 µM). For the same molecule, the MIC [7] was 1 µg/mL (≈ 3.44 µM) and the MIC [8] was 1 µg/mL (≈ 3.44 µM).
In the case of COc1cc(Cc2c(C)nc(N)nc2N)cc(OC)c1OC, the MIC [1] is reported as 30 µg/mL (≈ 98.6 µM), the MIC [2] is reported as 30 µg/mL (≈ 98.6 µM) and the MIC [9] is reported as over 100 µg/mL. For the same molecule, the MIC [3] was over 100 µg/mL, the MIC [4] was 30 µg/mL (≈ 98.6 µM) and the MIC [5] was 30 µg/mL (≈ 98.6 µM). For the same molecule, the MIC [7] was over 100 µg/mL and the MIC [8] was 30 µg/mL (≈ 98.6 µM).
COc1cc(Cc2cnc(N)nc2N)cc(OC)c1O [4-HYDROXYTRIMETHOPRIM] was tested, and the IC50 [10] was 92 µM, the MIC [2] was 0.5 µg/mL (≈ 1.81 µM) and the MIC [4] was 0.03 µg/mL (≈ 0.109 µM). The MIC [5] was 0.125 µg/mL (≈ 0.452 µM), the IC50 [11] was 0.3 µM and the MIC [7] was 2 µg/mL (≈ 7.24 µM). It also gave an MIC [8] of 0.5 µg/mL (≈ 1.81 µM).
